# Laboratory results reported in the array DNA melting data of Ke et al. (doi:10.1101/2024.01.08.574731).
# Key:
# [1] = folding enthalpy; higher = less favourable; fluorescence melt of hairpins on a sequencing array, two-state fit; settings: sodium 0.088 M
# Outline: (§1)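 Bootstrapped two-state fits yielded melting temperature and folding enthalpy for library hairpins. Cy3 fluorescence, with annealed Cy3 and quencher oligos, was imaged on a sequenced MiSeq flow cell in 50 mM Na-HEPES pH 8.0, 25 mM NaCl in 2.5 °C steps up to 60 °C, and normalised to pre-quench Cy3 and to control constructs. Four replicates were combined by inverse variance, and fitted temperatures were raised by 9.35 °C to match UV melts.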
# [2] = melting temperature; fluorescence melt of hairpins on a sequencing array, two-state fit, raised by 9.35 °C to match UV melts; settings: sodium 0.088 M
# Outline: as §1
Sequence,folding enthalpy [1] [kcal/mol],Tm [2] [°C]
GCTAGCACGAAAGTGAGC (((..(((....)))))),-17.4,35.1
GATCAACTCGTTGATC ((((((....)))))),-42.6,57.5
GCTCGGGGAAACCTGGGC ((.(.((....)).).)),-18.5,45.9
GATCACCGAAAGGTATC (((.(((....)))))),-15.8,34.1
GGCTTCACGAAAGTGGCC (((..(((....)))))),-19.6,45.2
GGGTGCGAAAGCATCCCC ((((((....)))..))),-13.4,64.3
GCTGAAGGAAACCTCAGC (((((.(....).))))),-37.2,47
GATCGAAAAACGATC ((...........)),-20.3,39.2
GATCATTAACATGATC ((((((....)))))),-28.6,44.7
GGGTTCGGAAACGAATCC ((.((((....)))).)),-44,53.7
GCCCAACGAAAGTTGGC (((.(((....)))))),-12.8,57.1
GACGCTGGAAACAACGCC (.((.((....)).)).),-12.6,28.2
GTTGGCGAAAGCCACAAC ((((((....)))..))),-8.33,33.8
GATCTTGTTGAAGATC ((((((....)))))),-27.2,45
GTGTTCGAAAGAACAC ((((((....)))))),-31.5,68.6
GCAACGCGAAAGCTCTGC (((..((....))..))),-9.33,34.6
GTCCTGACGAAAGTCGAC (((..(((....)))))),-10.3,29.1
GTCGTGGGAAACCGCGAC ((((.((....)).)))),-48.7,60.8
GGTCGACCGAAAGGTACC (((..(((....)))))),-14,31.8
GTCATAGCGAAAGCTGAC (((..(((....)))))),-22.8,46.6
GATCATGGCCATGATC ((((((....)))))),-49.5,56.3
GCGGAAGAAATTCCGC ((((((....)))))),-34.9,61.8
GCAGTCGGAAACAACTGC (((((.(....).))))),-32.9,46.1

Sequence,folding enthalpy [1] [kcal/mol],Tm [2] [°C]
CGTGCACGGAAACGTACG (((..(((....)))))),-8.88,33.2
GCTGCCGCGAAAGCGAGC (((..(((....)))))),-9.35,57.6
GCTTCGCGAAAGCGAGC (((.(((....)))))),-15.6,61.4
GATTTGGGAAACCAAATC (((((((....))))))),-40.9,55
GAGTGAGGAAACTTGCTC (((..((....))..))),-12.9,37.5
GGCCTCGAAAGAGTAGCC ((((((....)))..))),-25.9,49.2
GTCGTCACGAAAGTGGAC (((..(((....)))))),-13.3,37.5
GAAGACGAAAGTCCCTTC ((((((....)))..))),-13.8,30.8
GATCTTGTACAAGATC ((((((....)))))),-43.2,51.7
GATCCACTGTGGATC ((((((...)))))),-39.4,51.6
GAGCCGCCGAAAGGCCTC (((..(((....)))))),-8.95,33.1
GACCCCGAAAGGGCAGTC ((((((....)))..))),-14,35.4
GTCTGTGGAAACATGGAC (((..((....))..))),-26.8,37.3
GCTCTTCGAAAGAAAAGC (((.(((....))).))),-31.4,34.6
GATCACGAAAGTGCGATC ((((((....)))..))),-16.3,29.5
GGTGTCGAAAGACGTACC ((((((....)))..))),-19.3,41.9
GGTGCCGCGAAAGCGACC (((..(((....)))))),-9.79,45.6
GATTTGGCGAAAGCCATC (((..(((....)))))),-6.61,26.1
GAGGACGCGAAAGCGCTC (((..(((....)))))),-12.9,36.9
GATCGTACTGACGATC ((((((....)))))),-36.2,55.2
GTTCAAGGAAACTTGAAC (((((((....))))))),-46.1,53.9
GTTTACACGAAAGTGAAC (((..(((....)))))),-11.9,25.7
GGGGAAGGAAACTTCCTC (.(((((....))))).),-21.6,46.8

Sequence,folding enthalpy [1] [kcal/mol],Tm [2] [°C]
GCAAAGGAAACTTTGC ((((((....)))))),-31.2,55.3
GATCCAGTCGTGGATC ((((((....)))))),-35.9,52.8
GCATCGCGAAAGCGACGC ((.((((....)))).)),-21.4,63.9
GTTCAGGCGAAAGCCAAC (((..(((....)))))),-8.95,26.1
GCAATACGAAAGTATGC (((.(((....)))))),-29.4,50.6
GATCACGAGAGTGATC ((((((....)))))),-28.4,67.8
GCTAAAGGAAACTTTGGC ((.((((....)))).)),-30.4,41.1
GTCTCCGAAAGGAATGAC ((((((....)))..))),-20.7,35.2
GCGGCGCGAAAGCCCAGC ((.(.((....)).).)),-15.3,53
GAACGGCGAAAGCCTTC (((.(((....)))))),-12.4,39.3
GGTGTGGCGAAAGCCACC (((..(((....)))))),-7.44,49
GAATATGGAAACATATTC (((((((....))))))),-35.1,48.1
GGGGTCGAAAGACAGCCC ((((((....)))..))),-16.6,46.2
GCTCACTCGAAAGAGAGC (((..(((....)))))),-25.1,41.6
GATCGTCACACGATC ((((((...)))))),-37.8,57
GTAACCGAAAGGTTTAC ((((((....))).))),-14.2,43
GCCAAGCGAAAGCATAGC ((.(.((....)).).)),-12.9,30.7
GCTACGCGAAAGCGTCGC ((.((((....)))).)),-19.3,57.7
GAGCACGAAAGTGAGCTC ((((((....)))..))),-25.4,49.6
GTACGCTCGAAAGAGTAC (((..(((....)))))),-21.8,34.1
GAAGAACGAAAGTTTTC (((.(((....)))))),-12.6,24.9
GTTTCGCGAAAGCGCAAC (((.(((....))).))),-22.8,44.7
GGGGATGGAAACATCCTC (.(((((....))))).),-24.4,52.4

Sequence,folding enthalpy [1] [kcal/mol],Tm [2] [°C]
GGTCGCGGAAACACGACC (((((.(....).))))),-41,56.9
GATTTGCGAAAGCATATC (((.(((....))).))),-22.9,43.1
GCTGGTCGAAAGACGAGC (((.(((....))).))),-54.3,54.5
GATAGCCCGAAAGGGATC (((..(((....)))))),-8.63,32.6
GAATCCGAAAGGAGGTTC ((((((....)))..))),-10.9,26.2
GTCAGGCCGAAAGGCGAC (((..(((....)))))),-18,46.9
GCAGCGCGAAAGCCCCGC ((.(.((....)).).)),-9.42,37
GATCCCATTGGGATC ((((((...)))))),-31.9,65.5
GGTGACGAAAGTCCACC ((((((....))).))),-25.9,50.8
GCAGGAGGAAACTTCTGC ((((.((....)).)))),-39.5,49.9
GATCCAATGTTGGATC ((((((....)))))),-35,52.6
GTCGTGCGAAAGCATGAC (((.(((....))).))),-34.8,66.3
GAATGCGAAAGCATTTTC ((((((....)))..))),-14.6,49
GTTCCACGAAAGTGAAAC (((.(((....))).))),-25.2,43.4
GAGGATGGAAACGTCTTC ((.((.(....).)).)),-13.1,32.9
GTGATGGGAAACCGTCAC ((((.((....)).)))),-50.2,52.9
CGCTTCGGAAACGAGCG (((.(((....)))))),-27.1,49.3
GAGGTCCGAAAGGATCTC (((.(((....))).))),-37.9,59.6
GTAAAGACGAAAGTCTAC (((..(((....)))))),-11.6,29.8
GTCTCCGAAAGGAGGGAC ((((((....)))..))),-9.56,41.7
GTCATGAAAATGAC (((((....))))),-27.1,50.1
GCTGTTGGAAACAGTAGC (((..((....))..))),-11.9,41.6
GGACCCGGAAACGGGTTC (.(((((....))))).),-25.6,59.4
